In ChEMBL document CHEMBL1147045, “Targeting thioredoxin reductase is a basis for cancer therapy by arsenic trioxide” (2007) one finds Activity data, which are given here for two compounds.

Active and inactive are the calls of the source. The calls are words filed in the database; no cut-off is given here.

Experiment [1] addresses T1, Thioredoxin reductase 1, cytoplasmic (Rattus norvegicus) (UniProt O89049).
T1 sequence (whole entry): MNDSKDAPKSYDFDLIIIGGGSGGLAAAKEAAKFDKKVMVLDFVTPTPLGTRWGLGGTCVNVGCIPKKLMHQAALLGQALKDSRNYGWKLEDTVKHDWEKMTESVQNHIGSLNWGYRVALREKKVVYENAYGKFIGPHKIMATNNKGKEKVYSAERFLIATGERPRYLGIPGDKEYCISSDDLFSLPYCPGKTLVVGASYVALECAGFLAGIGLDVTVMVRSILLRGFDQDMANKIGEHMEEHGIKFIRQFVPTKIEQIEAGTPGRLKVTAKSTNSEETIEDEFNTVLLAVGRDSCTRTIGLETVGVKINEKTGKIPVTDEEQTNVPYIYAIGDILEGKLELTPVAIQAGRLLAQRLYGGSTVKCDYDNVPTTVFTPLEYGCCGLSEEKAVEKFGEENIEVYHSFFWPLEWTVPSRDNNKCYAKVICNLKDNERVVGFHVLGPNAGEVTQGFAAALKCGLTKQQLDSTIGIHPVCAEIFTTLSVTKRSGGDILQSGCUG
The experiment in a line: Inhibition of NADPH-reduced rat recombinant TrxR1 at 0.1 uM attenuated in presence of 1 mM Glutathione after 30 minis. The gist of the method:
(§1)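 NADPH-reduced rat TrxR (10 nM) with 2 μM human Trx, with or without 1 mM GSH, was incubated with ATO for 30 min in Tris/EDTA pH 7.5 containing 200 μM NADPH. Trx-system activity was read after adding 200 μM NADPH/160 μM insulin, as ΔA340/min over the initial 5 min.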

Experiment [2] addresses T1, Thioredoxin reductase 1, cytoplasmic (Rattus norvegicus). Description: Inhibition of NADPH-reduced rat recombinant TrxR1 at >0.5 uM attenuated in presence of 1 mM Glutathione after 30 minis. The method in brief:
as §1

For experiment [3] the target is unchanged. The experiment in a line: Inhibition of NADPH-reduced rat recombinant TrxR1 at 0.25 uM attenuated in presence of 1 mM Glutathione after 30 minis. The method in brief: as §1
In experiment [4] the test system is MCF7. The experiment in a line: Inhibition of human MCF7 cell growth after 24 hrs by XTT assay. It is filed as functional, cell-based. The method in brief:
(§2)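 MCF-7 cells in RPMI 1640/10% FCS were seeded at 6 × 10^3 cells per well, grown overnight, then exposed to ATO for 24 or 48 h. Medium was replaced with XTT labeling mixture for 3 h and A492 of the formazan read as the measure of proliferation/viability.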
On the technique in general: Tetrazolium dyes change colour on reduction, which living cells bring about.

Experiment [5] concerns MCF7. The experiment in a line: Reduction of human MCF7 cell growth at 2.5 uM after 48 hrs by XTT assay. The experiment is classed as functional, cell-based. The method in brief:
as §2

Experiment [6] deals with MCF7. Description: Reduction of human MCF7 cell growth at 5.0 uM after 48 hrs by XTT assay. The experiment is classed as functional, cell-based. The method in brief:
as §2

Experiment [7] deals with Escherichia coli. Description: Inhibition of Escherichia coli thioredoxin upto 5 uM by insulin reduction method. The gist of the method: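 25 nM E. coli TrxR plus 2 μM E. coli Trx were preincubated with ATO for 30 min in 50 mM Tris·HCl/1 mM EDTA pH 7.5 with 200 μM NADPH. Then 200 μM NADPH/160 μM insulin was added and A340 followed. Activity was taken as ΔA340/min over the initial 5 min.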

In experiment [8] the target is T1, Thioredoxin reductase 1, cytoplasmic (Rattus norvegicus). The experiment in a line: Inhibition of NADPH-reduced rat recombinant TrxR1 assessed as […] by DTNB reduction assay. The method in brief:
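Recombinant rat TrxR1 (50 nM), NADPH-reduced, was preincubated with ATO (0.05–5 μM) for 30 min in 50 mM Tris·HCl/1 mM EDTA pH 7.5 with 200 μM NADPH. Activity was then measured with 5 mM DTNB by following A412; the rate was the slope over the initial 2 min. Duplicate experiments; IC50 after 30-min incubation.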

In experiment [9] the test system is MCF7. Description: Reduction of glutathione synthesis in human MCF7 cells at 25 uM after 25 hrs. The experiment is classed as functional. Further details: scale not given: the % may be the effect or the level left.

Consider `O=[As][As+](=O)[O-]` (centres undefined), for which the result in experiment [1], in [3], in [5] and in experiment [6] was Active. Besides, the result in [2], in [4], in experiment [7] and in experiment [8] was inactive.
In the case of `CCCCS(=N)(=O)CCC(N)C(=O)O` (centres undefined) [BUTHIONINE SULFOXIMINE], in experiment [9], the Activity is on record as 80%.
